Experimental data: ChEMBL document CHEMBL3751740, “New MKLP-2 inhibitors in the paprotrain series: Design, synthesis and biological evaluations” (Bioorg Med Chem, 2016)

How the values were obtained:
[1] = molecular target: T1, Kinesin-like protein KIF23 (Homo sapiens) (UniProt Q02241); assay: Inhibition of porcine brain microtubule-stimulated human recombinant GST-tagged MKLP1 ATPase activity at 1 mM by microplate reader in presence of Mg2+ ATP relative to control
T1 sequence (whole entry): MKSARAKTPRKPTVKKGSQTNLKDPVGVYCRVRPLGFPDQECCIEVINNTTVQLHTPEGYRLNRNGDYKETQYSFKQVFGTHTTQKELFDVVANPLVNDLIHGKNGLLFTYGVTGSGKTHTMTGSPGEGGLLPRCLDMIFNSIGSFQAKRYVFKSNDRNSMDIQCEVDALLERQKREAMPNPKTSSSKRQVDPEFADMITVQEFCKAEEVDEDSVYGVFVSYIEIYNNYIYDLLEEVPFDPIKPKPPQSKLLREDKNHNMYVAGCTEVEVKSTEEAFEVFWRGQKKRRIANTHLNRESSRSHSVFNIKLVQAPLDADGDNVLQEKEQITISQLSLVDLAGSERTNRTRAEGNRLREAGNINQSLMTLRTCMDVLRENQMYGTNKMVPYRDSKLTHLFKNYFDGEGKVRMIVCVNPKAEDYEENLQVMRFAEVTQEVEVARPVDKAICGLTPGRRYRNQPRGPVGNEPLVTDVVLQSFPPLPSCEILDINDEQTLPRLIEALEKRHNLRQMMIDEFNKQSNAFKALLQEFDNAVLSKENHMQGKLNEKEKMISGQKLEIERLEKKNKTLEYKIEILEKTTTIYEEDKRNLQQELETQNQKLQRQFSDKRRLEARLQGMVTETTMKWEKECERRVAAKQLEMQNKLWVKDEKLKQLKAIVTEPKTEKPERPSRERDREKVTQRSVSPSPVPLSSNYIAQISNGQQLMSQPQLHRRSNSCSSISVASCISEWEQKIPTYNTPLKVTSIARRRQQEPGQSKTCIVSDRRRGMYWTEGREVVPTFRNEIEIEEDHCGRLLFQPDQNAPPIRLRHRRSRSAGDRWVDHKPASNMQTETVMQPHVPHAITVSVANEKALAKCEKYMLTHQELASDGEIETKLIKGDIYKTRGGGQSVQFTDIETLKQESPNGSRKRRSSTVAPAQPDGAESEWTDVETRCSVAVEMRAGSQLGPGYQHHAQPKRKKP
How it was run: (§1)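 Motor domain at 15 µM final, in 7.5 mM PIPES-NaOH pH 7.0 with […], 10 µM Taxol, ELIPA 1 and 2 reagents and 1.25 mg/mL microtubules. AMP-PNP, a slowly hydrolysable ATP analog and general ATPase inhibitor, tested at 1 mM. Reaction started with 1 mM Mg2+ATP at 22 °C and read kinetically at 360 nm. Run in triplicate.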

[2] = molecular target: T2, Kinesin-like protein KIFC3 (Homo sapiens) (UniProt Q9BVG8); assay: Inhibition of porcine brain microtubule-stimulated human recombinant GST-tagged KIFC3 ATPase activity at 1 mM by microplate reader in presence of Mg2+ ATP relative to control; how it was run: as §1
T2 sequence (whole entry): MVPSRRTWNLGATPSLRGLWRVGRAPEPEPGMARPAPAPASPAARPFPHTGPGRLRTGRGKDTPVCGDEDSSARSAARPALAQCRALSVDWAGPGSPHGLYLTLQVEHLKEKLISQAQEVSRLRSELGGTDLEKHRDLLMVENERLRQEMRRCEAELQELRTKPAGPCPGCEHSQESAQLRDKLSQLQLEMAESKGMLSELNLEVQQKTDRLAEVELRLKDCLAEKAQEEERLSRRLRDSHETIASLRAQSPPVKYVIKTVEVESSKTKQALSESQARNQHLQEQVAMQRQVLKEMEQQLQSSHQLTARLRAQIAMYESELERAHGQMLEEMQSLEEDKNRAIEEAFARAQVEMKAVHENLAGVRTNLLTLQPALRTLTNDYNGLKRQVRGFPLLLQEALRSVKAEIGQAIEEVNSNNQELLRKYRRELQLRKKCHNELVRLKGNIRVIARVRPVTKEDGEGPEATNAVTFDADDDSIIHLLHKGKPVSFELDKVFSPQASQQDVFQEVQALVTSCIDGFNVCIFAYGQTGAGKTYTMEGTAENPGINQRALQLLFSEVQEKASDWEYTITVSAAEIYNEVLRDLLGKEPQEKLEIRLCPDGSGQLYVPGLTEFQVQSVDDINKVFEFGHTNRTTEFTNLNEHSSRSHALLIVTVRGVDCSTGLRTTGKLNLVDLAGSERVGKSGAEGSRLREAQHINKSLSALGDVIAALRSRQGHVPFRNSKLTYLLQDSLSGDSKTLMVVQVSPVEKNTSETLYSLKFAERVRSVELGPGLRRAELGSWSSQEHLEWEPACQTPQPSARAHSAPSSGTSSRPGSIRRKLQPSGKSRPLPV

[3] = molecular target: Centromere-associated protein E (Homo sapiens) (UniProt Q02224); assay: Inhibition of porcine brain microtubule-stimulated human recombinant GST-tagged CENP-E ATPase activity at 1 mM by microplate reader in presence of Mg2+ ATP relative to control; how it was run: as §1
Chain of Centromere-associated protein E (Homo sapiens) (Q02224 whole entry): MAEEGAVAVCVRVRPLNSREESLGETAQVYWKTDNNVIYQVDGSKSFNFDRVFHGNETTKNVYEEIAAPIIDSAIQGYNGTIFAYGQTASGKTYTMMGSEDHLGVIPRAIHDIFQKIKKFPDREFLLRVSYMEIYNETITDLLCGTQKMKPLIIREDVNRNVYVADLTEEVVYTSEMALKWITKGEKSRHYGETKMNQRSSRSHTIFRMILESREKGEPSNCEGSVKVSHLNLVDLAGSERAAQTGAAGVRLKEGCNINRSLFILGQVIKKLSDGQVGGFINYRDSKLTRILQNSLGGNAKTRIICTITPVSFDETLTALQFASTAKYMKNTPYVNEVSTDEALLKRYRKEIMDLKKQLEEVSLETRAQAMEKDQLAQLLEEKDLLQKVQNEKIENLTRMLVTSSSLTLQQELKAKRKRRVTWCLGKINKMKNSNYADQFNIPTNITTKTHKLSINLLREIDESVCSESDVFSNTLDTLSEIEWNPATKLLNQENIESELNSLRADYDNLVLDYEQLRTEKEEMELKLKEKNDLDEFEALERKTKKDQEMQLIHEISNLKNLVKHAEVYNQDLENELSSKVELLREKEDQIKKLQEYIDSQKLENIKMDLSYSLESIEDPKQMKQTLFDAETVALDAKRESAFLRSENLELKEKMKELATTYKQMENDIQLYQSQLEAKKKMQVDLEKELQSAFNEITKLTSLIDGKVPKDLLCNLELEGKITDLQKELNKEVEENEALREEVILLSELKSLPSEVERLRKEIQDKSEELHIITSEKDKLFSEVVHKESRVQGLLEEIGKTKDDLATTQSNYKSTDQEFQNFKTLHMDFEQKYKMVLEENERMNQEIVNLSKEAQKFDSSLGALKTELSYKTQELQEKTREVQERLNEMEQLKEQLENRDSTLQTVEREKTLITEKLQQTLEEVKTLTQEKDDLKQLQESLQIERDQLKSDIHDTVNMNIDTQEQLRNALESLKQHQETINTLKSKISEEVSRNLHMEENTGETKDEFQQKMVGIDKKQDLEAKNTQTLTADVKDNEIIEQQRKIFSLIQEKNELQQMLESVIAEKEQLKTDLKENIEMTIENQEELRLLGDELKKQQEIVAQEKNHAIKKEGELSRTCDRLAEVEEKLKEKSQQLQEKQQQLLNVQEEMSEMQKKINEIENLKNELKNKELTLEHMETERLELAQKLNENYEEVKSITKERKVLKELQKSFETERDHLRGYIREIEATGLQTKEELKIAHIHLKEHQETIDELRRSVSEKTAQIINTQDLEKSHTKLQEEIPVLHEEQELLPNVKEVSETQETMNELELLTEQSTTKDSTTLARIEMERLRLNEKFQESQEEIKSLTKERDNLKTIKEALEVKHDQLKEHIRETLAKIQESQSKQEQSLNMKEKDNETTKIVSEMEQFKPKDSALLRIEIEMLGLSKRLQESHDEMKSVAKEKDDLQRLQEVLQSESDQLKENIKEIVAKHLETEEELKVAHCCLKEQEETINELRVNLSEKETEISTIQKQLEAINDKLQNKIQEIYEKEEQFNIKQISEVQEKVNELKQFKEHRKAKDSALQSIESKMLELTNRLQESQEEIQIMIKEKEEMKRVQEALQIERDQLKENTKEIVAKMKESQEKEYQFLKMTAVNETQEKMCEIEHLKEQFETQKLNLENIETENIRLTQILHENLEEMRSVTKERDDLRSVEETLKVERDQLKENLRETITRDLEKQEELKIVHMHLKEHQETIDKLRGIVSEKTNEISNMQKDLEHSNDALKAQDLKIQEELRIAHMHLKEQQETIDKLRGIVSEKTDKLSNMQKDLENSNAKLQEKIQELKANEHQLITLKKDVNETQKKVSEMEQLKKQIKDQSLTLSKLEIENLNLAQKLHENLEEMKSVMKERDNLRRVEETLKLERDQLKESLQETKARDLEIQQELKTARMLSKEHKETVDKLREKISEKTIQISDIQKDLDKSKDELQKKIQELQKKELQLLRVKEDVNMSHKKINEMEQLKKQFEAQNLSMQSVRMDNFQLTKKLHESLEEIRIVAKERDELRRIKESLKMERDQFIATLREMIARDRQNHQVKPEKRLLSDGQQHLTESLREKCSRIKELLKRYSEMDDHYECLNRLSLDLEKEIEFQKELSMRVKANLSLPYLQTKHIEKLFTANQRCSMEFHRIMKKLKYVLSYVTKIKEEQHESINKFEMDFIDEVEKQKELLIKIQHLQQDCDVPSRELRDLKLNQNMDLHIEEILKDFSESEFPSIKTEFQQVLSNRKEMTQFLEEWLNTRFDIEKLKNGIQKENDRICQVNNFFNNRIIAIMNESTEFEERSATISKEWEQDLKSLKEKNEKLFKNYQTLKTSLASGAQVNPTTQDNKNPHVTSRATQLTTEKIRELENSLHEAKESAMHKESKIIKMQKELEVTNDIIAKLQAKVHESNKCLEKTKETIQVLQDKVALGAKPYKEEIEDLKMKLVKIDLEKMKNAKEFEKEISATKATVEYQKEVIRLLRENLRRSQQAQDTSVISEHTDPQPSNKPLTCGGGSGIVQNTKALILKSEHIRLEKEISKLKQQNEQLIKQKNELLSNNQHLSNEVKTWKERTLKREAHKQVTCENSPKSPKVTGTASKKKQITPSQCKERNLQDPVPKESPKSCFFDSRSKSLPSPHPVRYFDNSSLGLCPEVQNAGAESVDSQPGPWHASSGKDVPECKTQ

[4] = system: A549; assay: Growth inhibition of human A549 cells incubated for 4 days by WST-1 assay; assay type: functional; settings: A549, 96 h
How it was run: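 Cells were kept at 37 °C under 5% CO2 and plated on day 0 at 500–5000 cells/well. On day 1 they received ten concentrations from 0.0025 to 50 µM (final), in triplicate. On day 4 WST-1 was added, followed by 30 min–4 h incubation and absorbance at 450 nm. GI50 is the concentration killing 50% of cells.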

GI50 [4] [µM] | Compound | inhibition [1] [%] | inhibition [2] [%] | inhibition [3] [%]
 | Nc1ncnc2c1ncn2[C@@H]1O[C@H](COP(=O)(O)OP(=O)(O)NP(=O)(O)O)[C@@H](O)[C@H]1O | > 30 | > 30 | > 30
9.4 | COc1ccc2[nH]cc(/C(C#N)=C/c3cccnc3)c2c1 |  |  | 
